Experimental data as given in ChEMBL document CHEMBL2086318, “Synthesis and in vitro antimycobacterial activity of 2-methoxybenzanilides and their thioxo analogues” (Eur J Med Chem, 2012).
Converted amounts (≈) assume the structure as drawn.

Assays:
[1] = tested on: Mycobacterium avium; assay: Antimycobacterial activity against Mycobacterium avium My 330/88 after 14 days by micromethod; type: functional; conditions: My 330/88, 336 h
[2] = tested on: Mycobacterium kansasii; assay: Antimycobacterial activity against Mycobacterium kansasii My 235/80 after 21 days by micromethod; type: functional; conditions: My 235/80, 504 h
[3] = tested on: Mycobacterium kansasii; assay: Antimycobacterial activity against Mycobacterium kansasii My 6509/96 clinical isolate after 7 days by micromethod; type: functional; conditions: My 6509/96, 168 h
[4] = tested on: HepG2; assay: Cytotoxicity against human HepG2 cells after 24 hrs by CellTiter assay; type: cell-based; conditions: HepG2, 24 h
How it was run: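 Hep G2 cells (passage 12), 10,000 per well in MEM with 1% glutamine, 10% FBS and 1% nonessential amino acids, preincubated 24 h at 37 °C, 5% CO2. Compounds dissolved in DMSO, tested at eight concentrations in quadruplicate for 24 h at 37 °C. MTS-type reagent added for 1.5 h, absorbance read at 490 nm. IC50 = concentration reducing viability to 50% of control.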

[5] = tested on: Mycobacterium kansasii; assay: Antimycobacterial activity against Mycobacterium kansasii My 6509/96 clinical isolate after 14 days by micromethod; type: functional; conditions: My 6509/96, 336 h
[6] = tested on: Mycobacterium avium; assay: Antimycobacterial activity against Mycobacterium avium My 330/88 after 21 days by micromethod; type: functional; conditions: My 330/88, 504 h
[7] = tested on: Mycobacterium kansasii; assay: Antimycobacterial activity against Mycobacterium kansasii My 6509/96 clinical isolate after 21 days by micromethod; type: functional; conditions: My 6509/96, 504 h
[8] = Selectivity ratio of IC50 for human HepG2 cells to MIC for Mycobacterium tuberculosis My 331/88 after 14 days; type: functional
How it was run: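 HepG2 cells (passage 12) at 10,000 cells/well in MEM with 10% FBS, 1% glutamine and 1% nonessential amino acids, pre-incubated 24 h at 37 °C, 5% CO2. Compounds in DMSO at eight concentrations in quadruplicate for 24 h. MTS-type reagent added for 1.5 h, absorbance at 490 nm. IC50 from curve fit. SI = IC50 / 14-day MIC against M. tuberculosis 331/88.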

[9] = tested on: Mycobacterium tuberculosis; assay: Antimycobacterial activity against Mycobacterium tuberculosis My 331/88 after 21 days by micromethod; type: functional; conditions: My 331/88, 504 h
How it was run: (§1)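 MIC by micromethod at 37 °C, read after 14 and 21 days. Inocula were M. tuberculosis My 331/88 at 10^-3 dilution and M. avium My 330/88 at 10^-5 dilution. Compounds added in DMSO across 1000, 500, 250, 125, 62.5, 32, 16, 8, 4, 2, 1 and 0.5; isoniazid standard in sterile water. MIC taken as the lowest concentration inhibiting growth.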

[10] = tested on: Mycobacterium kansasii; assay: Antimycobacterial activity against Mycobacterium kansasii My 235/80 after 7 days by micromethod; type: functional; conditions: My 235/80, 168 h
[11] = tested on: Mycobacterium tuberculosis; assay: Antimycobacterial activity against Mycobacterium tuberculosis My 331/88 after 14 days by micromethod; type: functional; conditions: My 331/88, 336 h; how it was run: as §1
[12] = target: T1, Isocitrate lyase (Mycobacterium tuberculosis) (UniProt P9WKK7); assay: Inhibition of Mycobacterium tuberculosis H37Rv isocitrate lyase expressed in Escherichia coli BL21(DE3) using (+)-potassium Ds-threo-isocitrate as substrate assessed as glyoxylate phenyl hydrazone formation at 100 umol/L by spectrophotometry
T1 sequence (whole entry): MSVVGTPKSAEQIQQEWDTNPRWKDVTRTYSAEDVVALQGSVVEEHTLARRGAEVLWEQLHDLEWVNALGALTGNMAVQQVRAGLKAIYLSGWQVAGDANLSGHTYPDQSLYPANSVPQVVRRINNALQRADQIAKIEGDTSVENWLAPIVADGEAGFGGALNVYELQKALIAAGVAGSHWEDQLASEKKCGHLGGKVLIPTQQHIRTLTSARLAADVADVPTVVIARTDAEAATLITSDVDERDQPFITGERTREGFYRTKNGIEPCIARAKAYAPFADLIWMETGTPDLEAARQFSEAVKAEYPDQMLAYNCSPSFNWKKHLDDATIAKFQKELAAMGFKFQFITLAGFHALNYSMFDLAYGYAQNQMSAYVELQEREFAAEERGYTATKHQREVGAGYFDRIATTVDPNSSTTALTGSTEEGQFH

[13] = tested on: Mycobacterium kansasii; assay: Antimycobacterial activity against Mycobacterium kansasii My 235/80 after 14 days by micromethod; type: functional; conditions: My 235/80, 336 h

Row | Structure (SMILES) | MIC [1] [µM] | MIC [2] [µM] | MIC [3] [µM] | IC50 [4] [µM] | MIC [5] [µM] | MIC [6] [µM] | MIC [7] [µM] | Selectivity ratio [8] | MIC [9] [µM] | MIC [10] [µM] | MIC [11] [µM] | inhibition [12] [%] | MIC [13] [µM]
1 | COc1cc(Cl)ccc1C(=S)Nc1ccc(Cl)c(Cl)c1 | 32 (≈ 11.1 µg/mL) | 62.5 (≈ 21.7 µg/mL) | 16 (≈ 5.55 µg/mL) | 6.5 | 32 (≈ 11.1 µg/mL) | 32 (≈ 11.1 µg/mL) | 32 (≈ 11.1 µg/mL) | 3.25 | 8 (≈ 2.77 µg/mL) | 16 (≈ 5.55 µg/mL) | 2 (≈ 0.693 µg/mL) | 17 | 32 (≈ 11.1 µg/mL)
2 | COc1cc(Cl)ccc1C(=S)Nc1cccc(Cl)c1 | 16 (≈ 5 µg/mL) | 32 (≈ 9.99 µg/mL) | 16 (≈ 5 µg/mL) | 11.7 | 32 (≈ 9.99 µg/mL) | 16 (≈ 5 µg/mL) | 32 (≈ 9.99 µg/mL) | 2.92 | 16 (≈ 5 µg/mL) | 16 (≈ 5 µg/mL) | 4 (≈ 1.25 µg/mL) | 20 | 32 (≈ 9.99 µg/mL)
3 | COc1cc(Cl)ccc1C(=S)Nc1cccc(C(F)(F)F)c1 | 32 (≈ 11.1 µg/mL) | 32 (≈ 11.1 µg/mL) | 16 (≈ 5.53 µg/mL) | 1.81 | 32 (≈ 11.1 µg/mL) | 32 (≈ 11.1 µg/mL) | 32 (≈ 11.1 µg/mL) | 0.45 | 8 (≈ 2.77 µg/mL) | 16 (≈ 5.53 µg/mL) | 4 (≈ 1.38 µg/mL) | 23 | 32 (≈ 11.1 µg/mL)
4 | COc1cc(Cl)ccc1C(=S)Nc1ccc(Br)cc1 | 16 (≈ 5.71 µg/mL) | 62.5 (≈ 22.3 µg/mL) | 16 (≈ 5.71 µg/mL) | 3.55 | 32 (≈ 11.4 µg/mL) | 62.5 (≈ 22.3 µg/mL) | 62.5 (≈ 22.3 µg/mL) | 0.89 | 16 (≈ 5.71 µg/mL) | 32 (≈ 11.4 µg/mL) | 4 (≈ 1.43 µg/mL) | 27 | 62.5 (≈ 22.3 µg/mL)
5 | COc1cc(Cl)ccc1C(=S)Nc1ccc(Cl)cc1 | 32 (≈ 9.99 µg/mL) | 62.5 (≈ 19.5 µg/mL) | 16 (≈ 5 µg/mL) | 2.93 | 32 (≈ 9.99 µg/mL) | 32 (≈ 9.99 µg/mL) | 62.5 (≈ 19.5 µg/mL) | 0.73 | 16 (≈ 5 µg/mL) | 32 (≈ 9.99 µg/mL) | 4 (≈ 1.25 µg/mL) | 39 | 62.5 (≈ 19.5 µg/mL)
